Screening data as filed in PubChem.
In the library only some 2.1% were active in any assay of this set; here they are far more common.
SR-BI DiI inh: inhibitors of mouse SR-BI mediated HDL lipid uptake. ldlA[mSR-BI] CHO cells, DiI-HDL uptake fluorescence, 3 h. inhibition, % at 12.5 µM. actives 0.96% (n = 320,000). AID 488896;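 active = mean replicate inhibition of at least 70% and a set share of replicates each scoring 70 or more; inconclusive = meets just one of the two criteria; inactive = fails both criteria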;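 also: 0% = median of neutral control wells and 100% = median of positive control wells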
Target sequence (Q61009 whole entry, looked up): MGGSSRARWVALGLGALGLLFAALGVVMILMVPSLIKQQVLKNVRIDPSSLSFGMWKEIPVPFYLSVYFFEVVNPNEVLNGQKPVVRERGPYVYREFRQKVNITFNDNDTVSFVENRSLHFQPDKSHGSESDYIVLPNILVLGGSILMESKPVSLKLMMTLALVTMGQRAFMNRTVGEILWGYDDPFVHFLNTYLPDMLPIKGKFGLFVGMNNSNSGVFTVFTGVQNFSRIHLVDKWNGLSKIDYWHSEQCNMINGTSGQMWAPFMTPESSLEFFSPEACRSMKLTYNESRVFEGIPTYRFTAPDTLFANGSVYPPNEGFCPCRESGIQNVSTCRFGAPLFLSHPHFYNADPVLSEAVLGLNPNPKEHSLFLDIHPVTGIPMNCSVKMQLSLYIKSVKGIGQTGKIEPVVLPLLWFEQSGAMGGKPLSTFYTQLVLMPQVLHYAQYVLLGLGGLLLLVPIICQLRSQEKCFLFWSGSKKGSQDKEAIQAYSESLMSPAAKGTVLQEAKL
CAL PDZ FP-1: human CAL PDZ-peptide interaction inhibition. purified CAL PDZ, TMR-peptide fluorescence polarization, 1 h. inhibition, % at 20 µM. actives 0.02% (n = 330,000). AID 504414;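 active = highest replicate inhibition of at least 40%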;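 also: plate controls were DMSO neutral control wells for no effect and unlabeled competitor peptide control wells for full effect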
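Assay system – tagged CAL PDZ protein CerCALP, purified · Timing – 1 h at RT · Compound – single point, 20 µM · Measured by – fluorescence polarization from S- and P-plane intensities, G-factor corrected · Evaluation – inhibition from polarization loss · Probe or stimulus – TMR reporter peptide T*-PRC34 · Buffer or medium – pH 7.4 phosphate-saline buffer, reducing agent, detergent, IgG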
miR122 inh: blocks miR-122 activity in Huh7 sensor cells; activation (reporter increase), % at 12.5 µM; Huh7 miR-122 Renilla luciferase sensor, 48 h; neutral wells = 0, positive control = 100; AID 602342; actives 0.3% (n = 340,000);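 active = mean replicate activation score at least 90 and every replicate individually at or above 90; inconclusive = only one of the two criteria met; inactive = neither criterion met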;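 also: higher luciferase means less miR-122 activity so hits act as miR-122 inhibitors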
ARNT TACC3 PPI: disruptors of human ARNT/TACC3 interaction | actives 0.66% (n = 390,000) | AlphaScreen His-ARNT PAS-B/GST-TACC3 binding, luminescence; TACC3 fragment carries E629A point mutation | Q9Y6A5 | inhibition, % at 9.99 µM;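 active = mean inhibition of replicates at least 50% and at least half of replicates each reaching 50%; inconclusive = half or more replicates reach 50% but mean below 50%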;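 also: 0% = complete ARNT plus TACC3 wells and 100% = ARNT alone without TACC3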
CAL PDZ FP-2: blocks peptide binding to the human CAL PDZ domain; purified CAL PDZ, TMR-peptide fluorescence polarization, 1 h; inhibition, % at 24.9 µM; actives 0.92% (n = 300,000);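 active = mean inhibition of at least 30% with at least half of replicates also reaching 30%; inconclusive = no clear call, values can overlap the other calls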;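 also: 0% = DMSO neutral control and 100% = excess unlabeled competitor peptide PRC23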
SR-BI uptake up: activators of SR-BI mediated HDL lipid uptake; CHO ldlA[mSR-BI] cells, DiI-HDL uptake fluorescence, 3 h; 100 = double the neutral-control signal; activation, % at 12.5 µM; actives 0.096% (n = 320,000); AID 504775;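 active = mean replicate activation of at least 60% and every replicate at or above 60%; inconclusive = mean or all-replicate condition met, but not both; inactive = mean below 60% and not all replicates reaching 60%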;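 also: 0% = median plate neutral-control signal and 100% = twice that signal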
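Test system: SR-BI-overexpressing, LDLR-lacking CHO cells; Also added: labelled HDL, 10 µg/mL; Measured by: bottom-read cell fluorescence after medium removal, ex 550/em 595 nm; Timing: 3 h uptake period with compound, 37 °C; Buffer or medium: F12, 0.5% BSA, 25 mM HEPES; Doses: single compound concentration, delivered by pin transfer.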
Active calls of the source: *; ? = inconclusive; · = no result shown; [ ] = remark or other dose.

SMILES | SR-BI DiI inh | CAL PDZ FP-1 | miR122 inh | ARNT TACC3 PPI | CAL PDZ FP-2 | SR-BI uptake up
CCn1c2ccccc2c2cc(NC(=O)c3ccco3)ccc21 | 81.7* | -1.4 | 3.8 | 7.3 | -1.7 | -81.7
C[C@H](O)C#Cc1ccc2c(c1)O[C@@H](CN(C)C(=O)c1ccncc1)[C@H](C)CN([C@H](C)CO)S2(=O)=O | · | · | -5.0[16.7 µM] | 3.2 | · | ·
COC(=O)NC(=C(Cl)Cl)S(=O)(=O)c1ccccc1 | -73.3 | 0.9 | -3.4 | -2.6 | 1.1 | 73.3*
CC12CCC(=O)N1C(C(=O)N1CCN(c3cccc(Cl)c3)CC1)CS2 (stereo not drawn) | -2.5 | 0.3 | 0.4 | -4.4 | 79.6* | 2.5
Cc1ccc(-n2ncc3c2CCCC3NC(=O)CCc2c(C)noc2C)cc1C (stereo not drawn) | 40.2 | -0.8 | 3.7 | 5.2 | 33.0* | -40.2
Cc1ccc(C)c(NS(=O)(=O)c2cc(C(=O)NCc3ccco3)ccc2C)c1 | -2.6 | -1.3 | 200.0* | -12.9 | -8.8 | 2.6
CCC(C(=O)Nc1ccccc1)c1ccccc1 (stereo not drawn) | -35.1 | -0.5 | -1.0 | -0.1 | -1.2 | 35.1
COc1cc(/C=C/C(=O)Nc2ccc(N3CCCCC3)c(S(=O)(=O)Nc3ccccc3Cl)c2)cc(OC)c1OC | 33.8 | -2.2 | 288.7* | -2.3 | -4.2 | -33.8
COc1ccccc1NC(=O)CSc1ccc2nnc(-c3cccnc3)n2n1 | 14.5 | 0.2 | 1.3 | 71.5* | · | -14.5
FC(F)(F)c1ccc(N/N=C/c2cccnc2)nc1 | -9.1 | -2.8 | 2.7 | -3.7 | 0.7 | 9.1
Cc1cccc2[nH]c(CN(C)C(=O)C3CCC(=O)N(C4CC4)C3)nc12 (stereo not drawn) | -6.2 | -1.1 | -2.0 | 1.9 | 42.7* | 6.2
O=C(Nc1nc(-c2cc(F)ccc2F)cs1)c1ccccn1 | -21.4 | -0.5 | · | -1.9 | 1.1 | 21.4
C[C@H]1CCCCO[C@@H](CN(C)C(=O)NC2CCCCC2)[C@@H](C)CN([C@@H](C)CO)C(=O)c2cc(NS(=O)(=O)c3cn(C)cn3)ccc2O1 | · | · | -0.8[16.7 µM] | 1.4 | · | ·
COC(=O)c1cnc(Oc2ccc(NC(=O)NC(=O)c3c(F)cccc3F)cc2)cc1C(F)(F)F | 40.2 | 0.5 | · | 1.5 | -5.5 | -40.2
CC(NC(=O)c1ccc(Br)o1)c1ccc(-n2ccnc2)cc1 (stereo not drawn) | 3.7 | -0.6 | 4.7 | -4.1 | 35.4* | -3.7
C[C@H](CO)N1C[C@H](C)[C@@H](CN(C)C(=O)Nc2ccc(F)cc2)OCCCC[C@H](C)Oc2ccc(N(C)C)cc2C1=O | · | · | -1.6[16.7 µM] | 17.2 | · | ·
O=C(CC1C(=O)NCCN1Cc1ccc(-c2ccccc2)cc1)NCc1ccccc1 (stereo not drawn) | 5.8 | 0.1 | -1.8 | -1.3 | -0.2 | -5.8
O=C(CSc1n[nH]c(-c2ccccn2)n1)Nc1ccccc1F | · | -2.1 | 5.8 | 53.7* | -2.1 | ·
COCc1cc(N2CCN(c3ccccc3F)CC2)nc(-c2ccccc2)n1 | 79.7* | 0.1 | 2.7 | -14.8 | -2.0 | -79.7
CCN(C(=O)COC(=O)c1c(-c2ccccc2)noc1C)C1CCS(=O)(=O)C1 (stereo not drawn) | 11.1 | 0.2 | 3.0 | -3.5 | -4.0 | -11.1
Cc1cc(C=C(C#N)C#N)c(C)n1-c1ccccc1 | 1.3 | 0.9 | -3.5 | -3.4 | -3.9 | -1.3
CCN(C(=O)c1ccc(=O)n(C)n1)c1c(N)n(Cc2ccccc2)c(=O)[nH]c1=O | -4.8 | 0.6 | -2.1 | -26.5 | 37.7* | 4.8
COc1ccc(NC(=O)Nc2ccc3c(c2)C(=O)N([C@@H](C)CO)C[C@@H](C)[C@@H](CN(C)S(=O)(=O)c2ccc(F)cc2)OCCCC[C@H](C)O3)cc1 | · | · | 9.1[16.7 µM] | 11.1 | · | ·
COc1ccc(/C=N/NC(=O)Cn2nc([N+](=O)[O-])cc2C)c(OC)c1OC | 23.3 | 0.8 | · | -3.6 | 1.9 | -23.3
CC1=NN(C(N)=S)C(=O)C1N=Nc1ccccc1O (stereo not drawn) | -1.0 | -1.9 | 8.9 | 75.9* | -1.3 | 1.0
SMILES | SR-BI DiI inh | CAL PDZ FP-1 | miR122 inh | ARNT TACC3 PPI | CAL PDZ FP-2 | SR-BI uptake up
C[C@@H]1CCCCO[C@H](CN(C)Cc2ccc(Cl)c(Cl)c2)[C@@H](C)CN([C@@H](C)CO)C(=O)c2cc(N(C)C)ccc2O1 | · | · | 0.5[16.7 µM] | 24.6 | · | ·
COC(=O)[C@@H]1[C@@H](CO)[C@@H]2Cn3c(ccc(-c4ccccc4)c3=O)[C@@H]2N1CC1CCCCC1 | · | · | -3.7[16.7 µM] | · | · | ·
COc1ccc(NC(=O)c2cc([N+](=O)[O-])ccc2N2CCCCC2)cc1 | 90.2* | -1.2 | · | · | -3.5 | -90.2
C[C@@H]1CN([C@@H](C)CO)C(=O)c2cc(NS(C)(=O)=O)ccc2O[C@H]1CN(C)S(=O)(=O)c1cn(C)cn1 | · | · | -3.7[16.7 µM] | -1.6 | · | ·
COC(=O)c1cc(S(=O)(=O)N2CCCCC2C)c[nH]1 (stereo not drawn) | -21.4 | -2.2 | · | -4.2 | 6.7 | 21.4
COc1ccc(-c2cc3cc(OC)c(OC)cc3c(C)n2)cc1 | 80.1* | -2.1 | 10.3 | -1.6 | -8.9 | -43.4
CCN(CC)c1ccc(C(=C2C=CC(=[N+](CC)CC)C=C2)c2ccccc2)cc1 | 53.9 | 5.4 | · | 22.8* | -1.9 | -53.9
COc1cc(/C=N/NC(=O)c2cccc([N+](=O)[O-])c2)ccc1OCc1ccccc1 | 88.6* | -0.4 | -2.2 | 1.6 | 2.4 | -88.6
COc1ccc(N(CC(=O)NCCSc2ccc(C)cc2)S(=O)(=O)c2ccccc2)c(OC)c1 | 31.8 | -0.7 | · | 11.8 | 40.3* | -31.8
CN1C(=O)c2cc(NC(=O)NC3CCCC3)ccc2OC[C@@H]2O[C@H](CC(=O)O)CC[C@@H]21 | · | · | 10.0[16.7 µM] | 3.6 | · | ·
COc1ccc(OC)c2[nH]c(=O)c(CCNS(=O)(=O)c3ccc(C)cc3)cc12 | 4.3 | · | 0.5 | -15.1 | 5.4 | -4.3
O=C(Nc1ccc(S(=O)(=O)Nc2nccs2)cc1)c1cc(-c2ccccc2Cl)nc2ccccc12 | -5.8 | -2.4 | 104.3* | 4.7 | -10.7 | 5.8
CC(=O)Oc1ccc(-c2ccc(C(=O)Nc3cccc(S(=O)(=O)N4CCOCC4)c3)cc2)cc1 | 81.5* | 0.2 | · | 6.3 | -3.3 | -81.5
CCN1CCN(c2nnc(-c3ccccc3)c3ccccc23)CC1 | 3.6 | -0.1 | 0.4 | 9.9 | 5.9 | -3.6
O=S(=O)(Nc1nc2ccccc2nc1Nc1ccc(N2CCOCC2)cc1)c1cc(Cl)ccc1Cl | 72.8* | -0.3 | · | -15.7 | 11.6 | -72.8
CCCn1nnnc1SCC(=O)N1CCCC1 | -80.8 | -1.4 | 5.0 | -2.9 | 43.5* | ?
CCCNC(=O)C[C@@H]1C[C@H]2c3cc(NC(=O)Cc4ccncc4)ccc3O[C@H]2[C@H](CO)O1 | · | · | -0.6[16.7 µM] | -3.5 | · | ·
Cc1cc(C)c(S(=O)(=O)NCc2ccncc2)c(C)c1 | -10.0 | -0.4 | 117.6* | -6.2 | -4.3 | 10.0
CN1C[C@@H]2[C@H](c3ccccc31)[C@H](CO)N2C(=O)C1CCCCC1 | · | · | 0.0[16.7 µM] | -2.3 | · | ·
CN(C)C(=O)C[C@@H]1C[C@H]2c3cc(NC(=O)Nc4ccc(C(F)(F)F)cc4)ccc3O[C@H]2[C@@H](CO)O1 | · | · | 2.9[16.7 µM] | -6.8 | · | ·
CCNC(=O)[C@@H]1[C@@H](CO)[C@@H]2Cn3c(ccc(-c4ccc(OC)cc4)c3=O)[C@@H]2N1Cc1ccccc1 | · | · | 5.7[16.7 µM] | · | · | ·
